Test results from PMC11838921 (Journal of agricultural and food chemistry, 2024).

How the values were obtained:
[1] = tested on: antiphenamacril mAb; test: ic-ELISA for sensitivity and specificity of the mAb; assay type: binding, Balb/c mice; conditions: for Cross-reactivity: CR = IC50(analyte)/IC50(structural analogue) x 100%; for IC50: ic-ELISA, standards in 10% methanol-PBS
How it was run: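 Ic-ELISA with purified mAb (ascites, Protein G column). Phenamacril standards at 0–500 ng/mL (500 to 1.95 in twofold steps) in 10% methanol-PBS; 50 μL standard and 50 μL mAb per well. IC50 taken as sensitivity. Cross-reactivity run with four methoxyacrylate analogues: IC50(analyte)/IC50(analogue) × 100%.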

[2] = tested on: Au@PDA-mAb probe; test: dual-readout immunochromatographic strip; assay type: binding
How it was run: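 Standards and analogues at 0.63–20 ng/mL in PBS with 10% methanol were applied to the strip sample pad (100 μL). Au@PDA-mAb probe sat on the conjugate pad. T line held phenamacril-OVA plus QDs-OVA; C line held anti-mouse IgG. Colour read by eye as T-line red loss against the C line. Fluorescence read as green T-line intensity under UV.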

[3] = tested on: Au@PDA-mAb probe; test: dr-ICGA on wheat flour samples; assay type: binding; conditions: n = 5
How it was run: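 Phenamacril-free flour (5 g, confirmed by LC-MS/MS) in 10 mL ultrapure water, vortexed 2 min, spiked with standard to 0.0125–0.20 mg/kg; water-only blank at 0 mg/kg. Residue redissolved in 1 mL 10% methanol-PBS, then diluted 10-fold. 100 μL applied to the strip. Read by eye as −, ± or +, with cut-offs <0.05, 0.05–0.1 and >0.1 mg/kg.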

[4] = tested on: antisera; test: ic-ELISA of antiserum of the immunized mouse; assay type: binding, Balb/c mice; conditions: phenamacril at 1 μg/mL, mouse used for fusion (titer 80,000)
[5] = Jiangxi red soil; cited from earlier work
[6] = activated sludge; cited from earlier work

CO/C=C(/C(=O)OC)c1ccccc1COc1cccc(C(F)(F)F)n1 [Picoxystrobin]
Cross-reactivity [1]: <0.35% | Cross-reactivity ([1]; listed as picoxystrobin): < 0.35% | IC50 [1]: >5,000 ng/mL

COC(=O)N(OC)c1ccccc1COc1ccn(-c2ccc(Cl)cc2)n1 [Pyraclostrobin]
Cross-reactivity [1]: <0.35% | Cross-reactivity ([1]; listed as pyraclostrobin): < 0.35% | IC50 [1]: >5,000 ng/mL

CCOC(=O)C(C#N)=C(N)c1ccccc1 [Phenamacril, 2-cyano-3-amino-3-phenylacrylic acetate]
Cross-reactivity [1]: 100% | IC50 [1]: 17.46 ng/mL | reaction on the T line of the dual-readout strip ([2]; 20 ng/mL loaded, visual and UV readout): strong positive reaction on the T line | limit of detection (cutoff value) ([2]; dr-ICGA, colorimetric and fluorescent readout, within 10 min): 5 ng/mL | dr-ICGA visual result (dilute 10 times) ([3]; wheat flour spiked 0.0125 mg/kg): −, −, −, −, −, | dr-ICGA visual result (dilute 10 times) ([3]; wheat flour spiked 0.025 mg/kg): −, ± , −, ± , −, | dr-ICGA visual result (dilute 10 times) ([3]; wheat flour spiked 0.05 mg/kg): ±, ± , ± , ± , ± , | dr-ICGA visual result (dilute 10 times) ([3]; wheat flour spiked 0.1 mg/kg): ±, + , + , + , + , | dr-ICGA visual result (dilute 10 times) ([3]; wheat flour spiked 0.2 mg/kg): +, + , + , + , + , | inhibition rate [4]: approximately 70.8% | mobility in soil [5]: moderately mobile | degradation [6]: degrades slowly

CO/C=C(/C(=O)OC)c1ccccc1Oc1cc(Oc2ccccc2C#N)ncn1 [Azoxystrobin]
Cross-reactivity [1]: <0.35% | Cross-reactivity ([1]; listed as azoxystrobin): < 0.35% | IC50 [1]: >5,000 ng/mL

COc1c(F)c(F)c(C(=O)NCc2ncc(C(F)(F)F)cc2Cl)c(F)c1F [Fluopimomide]
Cross-reactivity [1]: <0.35% | Cross-reactivity ([1]; listed as fluopimomide): < 0.35% | IC50 [1]: >5,000 ng/mL
